Values joined by “and” are separate entries in the source; they are usually repeats but may differ in a detail not shown here. Equal entries are not always repeated. The whole screen tested about 2,500 compounds, of which about 1,200 (48%) were called active.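 The calls were made as follows: active = mean activation above the low control average plus 3 SD, as set in the primary screen (cut at about 12% in these data); inactive = the rest.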 The set was probably picked from earlier hits. This is one part of the list. A structure can be active in one record and inactive in another.
What follows are compounds tested against Troponin I, cardiac muscle (Homo sapiens) + Troponin T, cardiac muscle (Homo sapiens) + Troponin C, slow skeletal and cardiac muscles (Homo sapiens) (UniProt P19429+P45379+P63316) (assay: cardiac RTF calcium sensitivity activators, confirmation, biochemical, IANBD-TnC fluorescence, triplicate (AID 504383;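 also: 0% = DMSO at 0.472 mM calcium and 100% = DMSO at 2.9 mM calcium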)). Details: IANBD-labeled cardiac RTF, Ca2+ sensitivity fluorescence; at 7.2 µM; stronger effect = higher value; scaled from EC20 to saturating calcium; tested at EC20 calcium, 0.472 mM.
Method in brief: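 Material: labelled regulated thin filaments; Reagent: 0.472 mM calcium; Incubation: 15 min compound incubation with filaments at 25 °C; Detection: filament fluorescence intensity; Evaluation: fluorescence increase normalised to calcium controls; Benchmarks: low control EC20 calcium, high control EC100 calcium.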

SMILES | activation
CCc1ccc(-n2c(O)c(C=NCCN(CC)CC)c(=O)[nH]c2=O)cc1 | 20.8% (active)
C[n+]1c2cc(N)ccc2cc2ccc(N)cc21 | 6.45% (inactive) and 14.5% (active)
CCOC(=O)c1c(-c2ccccc2)csc1NC(=O)/C(C#N)=C\c1ccc(O)c(OC)c1 | 11.3% (inactive)
O=C(COC(=O)C1CCC(=O)N1)Nc1ccc(Oc2ccccc2)cc1 (configuration not stated) | 5.98% (inactive)
Cc1ccc(CNC(=O)CCn2cc(-c3ccc(C)cc3)nc2-c2ccncc2)cc1 | 57.1% (active)
CCCN1C(=O)S/C(=C/c2ccc(N3CCOCC3)o2)C1=O | 94.3% (active)
CCCc1cc(=O)[nH]c(SCC)n1 | 11.7% (active)
C(=N\Nc1nnnn1-c1ccccc1)/c1ccncc1 | 6.05% (inactive)
O=C(c1cnc2ccccc2n1)N1CCN(c2ccc(C(F)(F)F)cn2)CC1 | 32.8% (active)
Cc1ccc(C)c(NC(=O)CCN2CCOCC2)c1 | 0.21% (inactive)
COCCOC(=O)/C(=C/c1ccc(OC(=O)c2ccccc2)cc1)C(C)=O | 8.35% (inactive)
O=C(CSc1ccc(-c2cccs2)nn1)N1CCCCC1 | 0.96% (inactive)
CN(Cc1ccccc1)C(=O)c1ccc(NC(=O)Cc2ccc(NC(=O)C3CCCN(S(=O)(=O)c4cccc([N+](=O)[O-])c4)C3)cc2)cc1 (configuration not stated) | 6.95% (inactive)
Cn1c(=O)c(NCCO)c2c3c(cccc31)C(=O)c1ccccc1-2 | 4.78% (inactive)
CN(C)c1ccc(/C=C/C(=O)c2ccc3c(c2)OCO3)cc1 | 11% (inactive)
Cc1ccc(N2CN(Cc3cccnc3)CNC2=S)cc1 | 13.6% (active)
COC(=O)C1=C(C(=O)c2ccc(C)cc2)C(c2ccc(OC)c(OC)c2)n2nnnc2N1 (configuration not stated) | 9.37% (inactive)
CCNC(=O)/C(C#N)=C/c1c(N2CCN(Cc3ccc4c(c3)OCO4)CC2)nc2c(C)cccn2c1=O | 9.67% (inactive)
Cc1ccc([C@@H]2C3COCC=C3C(C#N)=C(N)C2(C#N)C#N)o1 (some centres not stated) | 13.5% (active)
Cc1ccc(-n2c(C)n[nH]c2=S)cc1 | 6.67% (inactive)
COc1cc(/C=C/C(=O)CC(=O)/C=C/c2ccc(O)c(OC)c2)ccc1O | 9.89% (inactive)
CCn1c(NC(=O)Nc2cccc(C)c2C)cc2sccc21 | 12.6% (active)
CN(C)c1ccc(/C=C2\N=C(C(C)(C)C)OC2=O)cc1 | 7.46% (inactive)

SMILES | activation
Oc1ccc(-c2c(C3=CCCCC3)sc3ccccc23)cc1 | 125% (active)
O=C(CSc1nc2ccccc2s1)c1cc2ccccc2o1 | 14.8% (active)
C=CC[C@@H](CC(=O)N(CCO)Cc1ccccc1)C(=O)N[C@@H](COC(=O)[C@@H](CC=C)Cc1ccc(F)cc1)Cc1ccccc1 | 0.1% (inactive)
O=C(COc1ccccc1Cl)N1CCN(c2ccccn2)CC1 | 10.9% (inactive)
COc1cccc2c1C(=O)c1c(O)c3c(c(O)c1C2=O)C[C@](O)(C(C)=O)C[C@H]3O[C@@H]1C[C@@H](N)[C@@H](O)[C@@H](C)O1 | 4.79% (inactive)
CC(NC(=O)COc1ccc(N(C)S(=O)(=O)c2ccccc2)cc1)c1ccccc1 (configuration not stated) | 8.81% (inactive)
C/C(=C\C=C(C#N)C#N)c1cc(C#N)c(N)o1 | 16.3% (active)
CC1(C)CC(=O)c2sc(NC(=O)Cc3cccs3)nc2C1 | 4.44% (inactive)
Cc1ccc(C(=O)N2C(=O)C(c3ccccc3)Oc3ccccc32)cc1 (configuration not stated) | 5.01% (inactive)
COC(=O)CN1C(=S)N(c2ccc(OC)cc2)C(=O)/C1=C/c1ccc(N2CCOCC2)cc1 | 11.4% (inactive)
Cc1noc(NS(=O)(=O)c2ccc(NC(=O)CSc3nc4c(cc3C#N)CCC4)cc2)c1C | 12.5% (active)
O=C1C(=Cc2ccco2)CCCC1=Cc1ccco1 | 93.5% (active)
COc1ccc2[nH]c3c(c2c1)CCNC3c1ccc([N+](=O)[O-])o1 (configuration not stated) | 2.79% (inactive)
O=C1S/C(=C/c2ccc(N3CCOCC3)o2)C(=O)N1Cc1ccc(F)cc1 | 54.8% (active)
N#C/C(=C\C=C\c1ccccc1)c1nc(-c2ccc3c(c2)OCO3)cs1 | 7.13% (inactive)
COc1cccc(/C(O)=C/c2nc3ccc(C(=O)NCCc4cccc(C)c4)cc3[nH]c2=O)c1 | 9.81% (inactive)
COc1ccc(/C=C2\SC(=S)N(CCCC(=O)Nc3ccccn3)C2=O)cc1OC | 9.09% (inactive)
O=C(NCc1ccco1)c1cccc2c1C(=O)c1ccc(N3CCC(Cc4ccccc4)CC3)cc1S2(=O)=O | 63.9% (active)
CCOc1ccc(NC(=O)C2CCN(S(=O)(=O)c3cccnc3)CC2)cc1 | 0.88% (inactive)
CCC(CC)NC(=O)Nc1ccccc1C | 7.62% (inactive)
CCOc1ccc(-c2ncncc2-c2ccccc2OC)c(O)c1 | 5.97% (inactive)
CCCCCOc1ccc(CN2CCOCC2)cc1Cl | 74.8% (active)
O=C(NCC1CC1)Nc1cccc(Cl)c1 | 2.84% (inactive)

SMILES | activation
O=C1N/C(=C\c2ccsc2)C(=O)N1Cc1ccc(F)cc1 | 4.06% (inactive)
CN(C)c1ccc(C=C2SC(=S)NC2=O)cc1 | 11.7% (active)
COC(=O)c1c(NC(=O)CN2CCN(c3cccc(Cl)c3)CC2)sc(C)c1C | 13.4% (active)
CC1(C(=O)Nc2nnc(SCc3ccccc3)s2)Cc2ccccc2C(=O)O1 (configuration not stated) | 22.1% (active)
Cc1cccc(OCc2nn[nH]n2)c1C | 9.03% (inactive)
CC(C)c1ccc(C2c3[nH]c4ccccc4c3C[C@H]3C(=O)N(c4ccccc4C(=O)N4CCC(C(=O)O)CC4)C(=O)N23)cc1 (some centres not stated) | 12% (active)
NS(=O)(=O)c1ccc(NC(=O)COc2ccc(C(=O)c3ccc(F)cc3)cc2)cc1 | 1350% (active)
COc1ccc2cc(CN(CC3CCCO3)C(=S)NCc3ccco3)c(=O)[nH]c2c1 (configuration not stated) | 1.66% (inactive)
COc1cc2c(cc1[N+](=O)[O-])-c1ccccc1C2 | 302% (active)
CCCCCCCCOc1ccc(C2OC34CCCCC3C(C#N)(C#N)C2(C#N)C(=N)O4)cc1 (configuration not stated) | 17.2% (active)
O=C(CCSc1nnc(-c2ccco2)o1)Nc1ccccc1 | 69% (active)
Cc1cccc(C)c1NC(=O)CNC(=O)Cc1ccc(Br)cc1 | 10.9% (inactive)
CCN(CC)c1ccc(/C=C/C(=O)c2ccc(Br)cc2)cc1 | 11.2% (inactive)
CC(C)CC[C@@H](O)[C@](C)(O)C1CC[C@@]2(O)C3=CC(=O)[C@@H]4C[C@@H](O)[C@@H](O)C[C@]4(C)C3CC[C@]12C (some centres not stated) | 279% (active)
CCC(C)(C)n1nnnc1C(c1ccc(C)cc1)N1CCN(C(=O)c2ccco2)CC1 (configuration not stated) | 4.34% (inactive)
Cc1cc(C)nc(NC(=O)c2ccc(Cl)c(Cl)c2)n1 | 12.3% (active)
COc1ccc(/C=N/N=C2/CC(C)(C)Cc3n[nH]c(=O)cc32)cc1 | 955% (active)
Cc1cc(C)n(NC(=S)NC2CCCCC2)c(=O)c1C#N | 7.29% (inactive)
COc1ccc(-[n+]2c(C)cc(/C=C3\Sc4ccccc4N3C)cc2C)cc1 | 249% (active)
CC(=O)c1cc(NC(=O)c2ccccc2)c(=O)oc1/C=C/N(C)C | 11.2% (inactive)
Cc1cccc(N=Nc2c(O)[nH]c3ccc(F)cc23)c1 | 7.58% (inactive)
Nc1c(C(=O)Nc2ccc(S(=O)(=O)N3CCCC3)cc2)sc2nc3ccc(OC(F)(F)F)cc3cc12 | 11.7% (active)
COc1ccccc1N1C(=O)C2C(C(=O)c3ccccc3)=NN(c3ccccc3)C2C1=O (configuration not stated) | 11.7% (active)

SMILES | activation
COc1cccc2c1C(=O)c1c(O)c3c(c(O)c1C2=O)CC(O)(C(C)=NNC(=O)c1ccc(Cl)c(Cl)c1)CC3OC1CC(N)C(O)C(C)O1 (configuration not stated) | 5.43% (inactive)
COc1ccc(/C=C2\Oc3cc(OCC(=O)N4CCC[C@H]4C(=O)O)ccc3C2=O)c(OC)c1 | 17.4% (active)
COc1ccc(CNS(=O)(=O)c2cc(-c3cc(C)no3)ccc2OC)cc1OC | 24.2% (active)
CCCCCCSc1ccc([C@@H]2[C@H]3C(=O)N(CC)C(=O)[C@H]3[C@]3(C(=O)OC)CCCCN23)cc1OC | 6.92% (inactive)
N=C1c2ccccc2CN1c1ccc(S(=O)(=O)N2CCCCC2)cc1 | 49.2% (active)
CN1CC=C2C(C#N)=C(N)C(C#N)(C#N)[C@H](c3cccs3)[C@H]2C1 | 13.3% (active)
COc1ccc(N/C=C\C(=O)c2ccc(Br)cc2)cc1OC | 59.4% (active)
COc1cc(NC(=O)[C@@H]2CCCN2S(=O)(=O)c2cccc3cccnc23)cc(OC)c1OC | 7.77% (inactive)
O=c1[nH]c(-[n+]2ccccc2)c(/C=N/NC([S-])=Nc2ccccc2)s1 | 8.23% (inactive)
COc1cccc(CNC(=O)C2CCCN(c3nc4ccccc4o3)C2)c1 (configuration not stated) | 1.39% (inactive)
CN1CC=C2C(C#N)=C(N)C(C#N)(C#N)[C@H](c3ccoc3)[C@H]2C1 | 62.5% (active)
CCOc1ccc(N(C(=O)CNC(=O)c2ccco2)C(C(=O)NC2CCCC2)c2ccncc2)cc1 (configuration not stated) | 9.24% (inactive)
CC1CC(C)CN(S(=O)(=O)N2CCCC(C(=O)NC3CCCCC3)C2)C1 (configuration not stated) | 219% (active)
O=C(c1ccco1)N1CCN(c2ncnc3c(-c4ccc(Cl)cc4)nsc23)CC1 | 112% (active)
O=C(NCc1ccco1)C1CC(c2c(Cl)cccc2Cl)=NO1 (configuration not stated) | 0.26% (inactive)
COc1ccccc1-c1nnc(SCC(=O)Nc2ccc3[nH]c(=O)[nH]c3c2)n1N | 6.5% (inactive)
CC(=O)Nc1ccc(NC(=O)C(C)OC(=O)/C(C#N)=C/c2ccc(N(C)C)cc2)cc1 (configuration not stated) | 17% (active)
CCN(CC)c1ccc(/C=C2\C(=O)c3ccc(C(=O)O)cc3C2=O)cc1 | 28.1% (active)
O=C1/C(=C/c2cccs2)N=C(c2cccs2)N1Nc1ccccc1 | 18.7% (active)
C=CCn1c(C)cc(-c2csc(N)n2)c1C | 9.08% (inactive)
CCCOc1ccc(C2C(C(=O)c3ccc(C)o3)=C(O)C(=O)N2CCCn2ccnc2)cc1 (configuration not stated) | 64.1% (active)
O=C(NCc1ccccc1)C1(c2cccc(F)c2)CCCC1 | 6.54% (inactive)
CCN(CC(=O)N1CCCC1)S(=O)(=O)c1ccc(OC)cc1 | 262% (active)

From PubChem BioAssay AID504383 (The Scripps Research Institute Molecular Screening Center, 2011)
